Experimental data taken from ChEMBL document CHEMBL2086326, “Biological activity evaluation and structure-activity relationships analysis of ferulic acid and caffeic acid derivatives for anticancer” (Bioorg Med Chem Lett, 2012).

Tests used:
Type in all cases: functional, cell-based
LOX IMVI = assay: Cytotoxicity against human LOXIMVI cells after 72 hrs by alamar blue assay
Procedure, shortened: (§1)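 Cells seeded at 800–1000 per well (20–25 cells/µL) and left overnight to attach. Compounds were diluted serially from 10 mM DMSO stocks and tested at 8 final concentrations, 50 to 0.39 µM, in triplicate for 72 h. Vehicle control was 0.5% DMSO. Alamar blue was added to 10% final and fluorescence read after 4 h (ex 530, em 560 nm). Viability was expressed as percent of vehicle, and IC50 taken as 50% kill versus control.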

NCI-H460 = assay: Cytotoxicity against human H460 cells after 72 hrs by alamar blue assay; conditions: NCI-H460, 72 h; procedure, shortened: as §1
[1] = Cytotoxicity against human 292G cells after 72 hrs by alamar blue assay; procedure, shortened: as §1
NCI-H1299 = assay: Cytotoxicity against human NCI-H1299 cells after 72 hrs by alamar blue assay; conditions: NCI-H1299, 72 h; procedure, shortened: as §1
M14 = assay: Cytotoxicity against human M14 cells after 72 hrs by alamar blue assay; conditions: M14, 72 h; procedure, shortened: as §1
HOP-62 = assay: Cytotoxicity against human HOP62 cells after 72 hrs by alamar blue assay; conditions: HOP-62, 72 h; procedure, shortened: as §1
[2] = Cytotoxicity against human SKBR cells after 72 hrs by alamar blue assay; procedure, shortened: as §1
NCI-H1792 = assay: Cytotoxicity against human NCI-H1792 cells after 72 hrs by alamar blue assay; conditions: NCI-H1792, 72 h; procedure, shortened: as §1
[3] = Cytotoxicity against human H266 cells after 72 hrs by alamar blue assay; conditions: H266, 72 h; procedure, shortened: as §1
[4] = Cytotoxicity against human M4E cells after 72 hrs by alamar blue assay; procedure, shortened: as §1
Calu-1 = assay: Cytotoxicity against human Calu1 cells after 72 hrs by alamar blue assay; conditions: Calu-1, 72 h; procedure, shortened: as §1
HeLa = assay: Cytotoxicity against human HeLa cells after 72 hrs by alamar blue assay; procedure, shortened: as §1
A549 = assay: Cytotoxicity against human A549 cells after 72 hrs by alamar blue assay; conditions: A549, 72 h; procedure, shortened: as §1
NCI-H157 = assay: Cytotoxicity against human NCI-H157 cells after 72 hrs by alamar blue assay; conditions: NCI-H157, 72 h; procedure, shortened: as §1

| SMILES | IC50 (LOX IMVI) | IC50 (NCI-H460) | IC50 [1] | IC50 (NCI-H1299) | IC50 (M14) | IC50 (HOP-62) | IC50 [2] | IC50 (NCI-H1792) | IC50 [3] | IC50 [4] | IC50 (Calu-1) | IC50 (HeLa) | IC50 (A549) | IC50 (NCI-H157) |
| --- | --- | --- | --- | --- | --- | --- | --- | --- | --- | --- | --- | --- | --- | --- |
| COc1cc(/C=C/C(=O)OCCCCCO[N+](=O)[O-])ccc1OCCCCCO[N+](=O)[O-] | > 50 µM | > 50 µM | > 50 µM | > 50 µM | > 50 µM | > 50 µM | > 50 µM | > 50 µM | > 50 µM | > 50 µM | > 50 µM | > 50 µM | > 50 µM | > 50 µM |
| CCCCOC(=O)/C=C/c1ccc(O)c(O)c1 [BUTYL CAFFEATE] | 9.54 µM | 5.62 µM | 6.46 µM | 5.81 µM | 11.1 µM | 5.59 µM | 2.17 µM | 5.75 µM | 11.3 µM | 8.66 µM | 11.7 µM | 0.59 µM | 3.51 µM | 2.62 µM |
| COc1cc(/C=C/C(=O)OC(C)C)ccc1O | > 50 µM | > 50 µM | > 50 µM | > 50 µM | > 50 µM | > 50 µM | > 50 µM | > 50 µM | > 50 µM | > 50 µM | > 50 µM | 31.1 µM | > 50 µM | > 50 µM |
| COc1cc(/C=C/C(=O)OCCCCOc2no[n+]([O-])c2S(=O)(=O)c2ccccc2)ccc1O | 0.44 µM | 0.45 µM | 1.93 µM | 0.42 µM | 0.4 µM | 0.41 µM | 0.42 µM | 0.42 µM | 0.4 µM | 0.84 µM | 0.41 µM | 0.46 µM | 0.4 µM | 0.42 µM |
| COc1cc(/C=C/C(=O)OCc2cccc(OCc3c(-c4ccccc4)no[n+]3[O-])c2)ccc1O | > 50 µM | 29.4 µM | > 50 µM | > 50 µM | > 50 µM | > 50 µM | 4.18 µM | > 50 µM | > 50 µM | > 50 µM | > 50 µM | 5.64 µM | > 50 µM | > 50 µM |
| COc1cc(/C=C/C(=O)OCC(C)C)ccc1O | > 50 µM | > 50 µM | > 50 µM | 38 µM | > 50 µM | > 50 µM | 44.8 µM | > 50 µM | 35.7 µM | > 50 µM | > 50 µM | 28.7 µM | 34.6 µM | 28.3 µM |
| O=C(/C=C/c1ccc(OCCCCO[N+](=O)[O-])c(O)c1)OCCCCO[N+](=O)[O-] | > 50 µM | > 50 µM | > 50 µM | > 50 µM | > 50 µM | > 50 µM | 3.23 µM | > 50 µM | > 50 µM | > 50 µM | > 50 µM | 3.93 µM | 0.41 µM | > 50 µM |
| CCCOC(=O)/C=C/c1ccc(O)c(OC)c1 | 15.2 µM | 25.2 µM | 35.9 µM | 40.3 µM | 28.1 µM | 22.4 µM | 24.5 µM | 34.1 µM | 20.4 µM | 18.5 µM | 48.9 µM | 5.62 µM | 15.6 µM | 15.2 µM |
| COc1cc(/C=C/C(=O)OCCCCO[N+](=O)[O-])ccc1O | 20.4 µM | 19.5 µM | 28.4 µM | 4.51 µM | 32.5 µM | 13.1 µM | 8.92 µM | 20.8 µM | 24.8 µM | 20.3 µM | 30.1 µM | 6.35 µM | 8.82 µM | 12.9 µM |
| CCCCOC(=O)/C=C/c1ccc(O)c(OC)c1 | 19.3 µM | 19.4 µM | 22.9 µM | 8.23 µM | 18.1 µM | 14.9 µM | 13.2 µM | 15 µM | 18.3 µM | 15 µM | 17.2 µM | 10.3 µM | 8.23 µM | 9.03 µM |
| COc1cc(/C=C/C(=O)OCCOCCOc2no[n+]([O-])c2S(=O)(=O)c2ccccc2)ccc1O | 0.42 µM | 0.43 µM | 2.88 µM | 0.49 µM | 0.41 µM | 0.48 µM | 0.41 µM | 1.07 µM | 0.42 µM | 1.12 µM | 0.45 µM | 0.43 µM | 0.41 µM | 0.44 µM |
